ChEMBL document CHEMBL4422632, “Design of Novel Inhibitors of Human Thymidine Phosphorylase: Synthesis, Enzyme Inhibition, in Vitro Toxicity, and Impact on Human Glioblastoma Cancer” (J Med Chem, 2019)
The source made the active and inactive calls. No cut-off for these calls is given here.

Legend:
[1] = test system: U-87 MG; test: Antitumor activity against human U87MG cells xenografted in BALB/c nude mouse assessed as tumor growth inhibition 50 mg/kg/day, ip administered for 14 days co-treated with temozolamide; type: functional, organism-based; conditions: U-87MG ATCC
How it was run: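 5 x 10⁵ U-87 MG cells implanted subcutaneously in right flank of male BALB/c nude mice; at about 50 mm³, randomized to saline or ip 50 mg/kg/day, with temozolomide 50 mg/kg/day in the combination arm, for 14 days. Relative tumor volume = volume on day / day 0; TGI on day 14 = [1 − RTV treated/RTV control] x 100. Two-way ANOVA with Bonferroni.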

[2] = Cytotoxicity against mouse RAW264.7 cells assessed as cell viability at 100 uM after 72 hrs by neutral red uptake-based assay relative to control; conditions: read-out: Activity
How it was run: (§1)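 Cells kept in DMEM with 10% heat-inactivated FBS, 1% penicillin-streptomycin and 0.1% fungizone at 37 °C, 5% CO₂. U-87 MG seeded at 2 x 10^3 cells/well, RAW 264.7 at 5 x 10^2, adhered 24 h, then exposed 72 h. MTT: 1 mg/mL for 3 h, formazan in DMSO, A595. NRU: 25 μg/mL dye, 3 h, ethanol:acetic acid:water desorb. Untreated wells = 100%; three to five independent experiments in triplicate.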

[3] = AUC (0 to infinity) in CF1 mouse at 50 mg/kg, ip by non-compartmental analysis; type: ADME, organism-based; set-up: dose 50 mg/kg, time infinity, route intraperitoneal; conditions: in vivo
How it was run: (§2)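 Male CF1 mice received a single ip injection of 50 mg/kg in 0.9% saline; 3 animals per time point, killed 0.03, 0.08, 0.25, 0.5, 1 and 2 h after dosing; blood collected in heparin tubes.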

[4] = Cytotoxicity against human HepG2 cells assessed as cell viability at 100 uM after 72 hrs by MTT assay relative to control; type: cell-based; conditions: read-out: Activity
How it was run: (§3)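 Cells grown in DMEM with 10% FBS at 37 °C, 5% CO₂; seeded 2 x 10³ cells/well, adhered 24 h, then exposed 72 h. MTT: 1 mg/mL for 3 h, formazan in DMSO, absorbance 595 nm. NRU: neutral red 25 µg/mL in serum-free medium for 3 h, desorbed in ethanol:acetic acid:water. Viability as % of untreated control; mean ± SEM of three to five independent experiments in triplicate.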

[5] = Elimination half life in CF1 mouse at 50 mg/kg, ip by non-compartmental analysis; type: ADME, organism-based; conditions: in vivo
[6] = Cytotoxicity against human HaCaT cells assessed as cell viability at 25 uM after 72 hrs by neutral red uptake-based assay relative to control; conditions: read-out: Activity; how it was run: as §3
[7] = Cytotoxicity against human HaCaT cells assessed as cell viability at 100 uM after 72 hrs by MTT assay relative to control; type: cell-based; conditions: read-out: Activity; how it was run: as §3
[8] = Cytotoxicity against human HepG2 cells assessed as cell viability at 1000 uM after 72 hrs by neutral red uptake-based assay relative to control; conditions: read-out: Activity; how it was run: as §3
[9] = Cytotoxicity against human U87MG cells assessed as cell viability at 1000 uM after 72 hrs by MTT assay relative to control; type: cell-based, U-87MG ATCC; conditions: read-out: Activity; how it was run: as §3
[10] = biological target: Cytochrome P450 2C9 (Homo sapiens, UniProt P11712); test: Inhibition of CYP2C9 in human liver microsomes by HPLC-MS/MS analysis; type: ADME
Cytochrome P450 2C9, sequence (P11712 whole entry): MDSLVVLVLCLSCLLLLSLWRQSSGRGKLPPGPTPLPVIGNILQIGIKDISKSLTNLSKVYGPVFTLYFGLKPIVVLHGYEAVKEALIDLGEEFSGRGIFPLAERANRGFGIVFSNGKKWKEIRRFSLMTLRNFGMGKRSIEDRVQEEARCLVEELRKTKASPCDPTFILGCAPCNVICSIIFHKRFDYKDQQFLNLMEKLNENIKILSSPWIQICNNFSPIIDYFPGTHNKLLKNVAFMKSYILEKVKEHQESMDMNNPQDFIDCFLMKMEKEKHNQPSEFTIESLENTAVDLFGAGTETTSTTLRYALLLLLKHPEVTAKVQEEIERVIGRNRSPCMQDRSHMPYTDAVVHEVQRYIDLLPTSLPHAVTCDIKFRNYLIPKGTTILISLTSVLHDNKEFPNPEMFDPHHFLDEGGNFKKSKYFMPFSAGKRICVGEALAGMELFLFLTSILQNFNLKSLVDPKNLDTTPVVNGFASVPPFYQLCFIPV

[11] = Cytotoxicity against mouse RAW264.7 cells assessed as cell viability at 100 uM after 72 hrs by MTT assay relative to control; type: cell-based; conditions: read-out: Activity; how it was run: as §1
[12] = Cytotoxicity against African green monkey Vero cells assessed as cell viability at 1000 uM after 72 hrs by neutral red uptake-based assay relative to control; conditions: chlorocebus sabaeus, read-out: Activity; how it was run: as §3
[13] = Cytotoxicity against human HaCaT cells assessed as cell viability at 25 uM after 72 hrs by MTT assay relative to control; type: cell-based; conditions: read-out: Activity; how it was run: as §3
[14] = biological target: Cytochrome P450 2D6 (Homo sapiens, UniProt P10635); test: Inhibition of CYP2D6 in human liver microsomes by HPLC-MS/MS analysis; type: ADME
Cytochrome P450 2D6, sequence (P10635 whole entry): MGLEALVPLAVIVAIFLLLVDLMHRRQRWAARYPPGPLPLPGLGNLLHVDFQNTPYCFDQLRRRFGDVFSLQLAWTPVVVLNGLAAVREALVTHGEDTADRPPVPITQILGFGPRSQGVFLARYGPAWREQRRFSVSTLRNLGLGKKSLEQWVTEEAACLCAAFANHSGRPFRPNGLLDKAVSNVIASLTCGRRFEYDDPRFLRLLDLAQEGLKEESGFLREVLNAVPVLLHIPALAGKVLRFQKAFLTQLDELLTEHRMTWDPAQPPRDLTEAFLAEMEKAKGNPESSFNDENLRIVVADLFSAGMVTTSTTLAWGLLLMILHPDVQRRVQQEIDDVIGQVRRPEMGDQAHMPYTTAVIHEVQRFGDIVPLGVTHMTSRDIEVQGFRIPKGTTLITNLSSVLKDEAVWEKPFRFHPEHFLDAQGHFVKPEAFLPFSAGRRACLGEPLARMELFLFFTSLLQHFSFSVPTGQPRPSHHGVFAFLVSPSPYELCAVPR

[15] = Cytotoxicity against human HepG2 cells assessed as cell viability at 50 uM after 72 hrs by MTT assay relative to control; type: cell-based; conditions: read-out: Activity; how it was run: as §3
[16] = Toxicity in nude BALB/c mouse xenografted with human U87MG cells assessed as reduction in body weight at 50 mg/kg, […]; type: organism-based; conditions: in vivo, ip, 120 h
[17] = Cytotoxicity against mouse RAW264.7 cells assessed as cell viability at 250 uM after 72 hrs by MTT assay relative to control; type: cell-based; conditions: read-out: Activity; how it was run: as §1
[18] = Cytotoxicity against human HaCaT cells assessed as cell viability at 50 uM after 72 hrs by MTT assay relative to control; type: cell-based; conditions: read-out: Activity; how it was run: as §3
[19] = Cytotoxicity against mouse RAW264.7 cells assessed as cell viability at 500 uM after 72 hrs by MTT assay relative to control; type: cell-based; conditions: read-out: Activity; how it was run: as §1
[20] = Cytotoxicity against mouse RAW264.7 cells assessed as cell viability at 50 uM after 72 hrs by MTT assay relative to control; type: cell-based; conditions: read-out: Activity; how it was run: as §1
[21] = Cytotoxicity against human HepG2 cells assessed as cell viability at 500 uM after 72 hrs by neutral red uptake-based assay relative to control; conditions: read-out: Activity; how it was run: as §3
[22] = AUCt in CF1 mouse at 50 mg/kg, ip by non-compartmental analysis; type: ADME, organism-based; conditions: in vivo; how it was run: as §2
[23] = test system: U-87 MG; test: Anti-angiogenic activity in tumor of human U87MG cells xenografted in nude BALB/c mouse assessed as reduction in VEGF staining at 50 mg/kg, ip administered for 14 days by immunohistochemistry; type: functional, organism-based; conditions: U-87MG ATCC
How it was run: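 Male nude mice bearing subcutaneous right-flank xenografts of 5 x 10⁵ U-87 MG cells; dosing began at about 50 mm³ tumors, ip daily for 14 days. Tumors formalin-fixed, paraffin sections 3 µm; citrate pH 6 antigen retrieval at 95-98 °C; primary antibody overnight at 4 °C, HRP secondary, DAB. Positive area quantified by optical density at x200, 4 images per tumor; mean ± SEM, one-way ANOVA with Dunnett.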

[24] = Cytotoxicity against African green monkey Vero cells assessed as cell viability at 25 uM after 72 hrs by neutral red uptake-based assay relative to control; conditions: chlorocebus sabaeus, read-out: Activity; how it was run: as §3
[25] = Cytotoxicity against human HepG2 cells assessed as cell viability at 50 uM after 72 hrs by neutral red uptake-based assay relative to control; conditions: read-out: Activity; how it was run: as §3
[26] = Cytotoxicity against human U87MG cells assessed as cell viability at 100 uM after 72 hrs by neutral red uptake-based assay relative to control; set-up: species or system U-87MG ATCC; conditions: read-out: Activity; how it was run: as §3
[27] = biological target: Cytochrome P450 3A4 (Homo sapiens, UniProt P08684); test: Inhibition of CYP3A4 in human liver microsomes by HPLC-MS/MS analysis; type: ADME
Cytochrome P450 3A4, sequence (P08684 whole entry): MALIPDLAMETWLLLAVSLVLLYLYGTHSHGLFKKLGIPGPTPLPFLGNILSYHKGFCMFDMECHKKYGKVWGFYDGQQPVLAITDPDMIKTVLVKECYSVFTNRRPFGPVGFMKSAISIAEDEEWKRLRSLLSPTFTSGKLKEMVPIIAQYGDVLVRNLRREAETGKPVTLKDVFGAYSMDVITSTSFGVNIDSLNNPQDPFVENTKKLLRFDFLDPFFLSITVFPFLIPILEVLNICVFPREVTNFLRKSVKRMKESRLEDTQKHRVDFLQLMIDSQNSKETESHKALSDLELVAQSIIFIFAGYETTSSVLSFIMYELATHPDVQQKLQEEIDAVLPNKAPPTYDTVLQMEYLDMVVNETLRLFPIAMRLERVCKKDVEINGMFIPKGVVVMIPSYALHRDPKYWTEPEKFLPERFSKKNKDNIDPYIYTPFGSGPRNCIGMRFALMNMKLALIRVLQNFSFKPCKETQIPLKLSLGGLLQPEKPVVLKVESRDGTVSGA

[28] = test system: HepG2; test: Genotoxicity in human HepG2 cells assessed as induction of DNA-strand breaks at 1000 uM after 24 hrs by alkaline comet assay; type: toxicity, cell-based; conditions: hepg2, 24 h
How it was run: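 HepG2 seeded at 5 x 10^4 cells/well for 24 h, then exposed 24 h at 250, 500 and 1,000 μM. Alkaline comet assay: lysis 24 h, unwinding in 300 mM NaOH/1 mM EDTA (pH > 13) at 4 °C for 20 min, electrophoresis 20 min at 25 V, silver staining. MMS 100 µM as positive control. 100 cells scored 0–4 for a damage index of 0–400. Mean ± SEM of three experiments.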

[29] = Cytotoxicity against human U87MG cells assessed as cell viability at 500 uM after 72 hrs by MTT assay relative to control; type: cell-based, U-87MG ATCC; conditions: read-out: Activity; how it was run: as §1

Which results are given for `O=c1[nH]c(CNC(CO)CO)c(I)c(=O)[nH]1`?
TGI [1]: Active; viability at 72 h, 100 µM [2]: 97%; AUC [3]: 17400 ng·h/mL; viability at 72 h, 100 µM [4]: 100%; beta t1/2 [5]: 30 min; viability at 72 h, 25 µM [6]: 100%; viability at 72 h, 100 µM [7]: 98%; viability at 72 h, 1000 µM [8]: 81%; viability at 72 h, 1000 µM [9]: 83%; IC50 [10]: > 100 µM; viability at 72 h, 100 µM [11]: 99%; viability at 72 h, 1000 µM [12]: 72%; viability at 72 h, 25 µM [13]: 105%; IC50 [14]: > 100 µM; viability at 72 h, 50 µM [15]: 100%; Activity [16]: Non-Toxic; viability at 72 h, 250 µM [17]: 95%; viability at 72 h, 50 µM [18]: 95%; viability at 72 h, 500 µM [19]: 91%; viability at 72 h, 50 µM [20]: 99%; viability at 72 h, 500 µM [21]: 96%; AUC(0-t) [22]: 16900 ng·h/mL; Activity [23]: Active; viability at 72 h, 25 µM [24]: 108%; viability at 72 h, 50 µM [25]: 103%; viability at 72 h, 100 µM [26]: 104%; IC50 [27]: > 100 µM; Activity [28]: Non-Toxic; viability at 72 h, 500 µM [29]: 89%
